Measured values published in ChEMBL document CHEMBL1127042, “Molecular size and flexibility as determinants of selectivity in the oxidation of N-methyl-4-phenyl-1,2,3,6-tetrahydropyridine analogs by monoamine oxidase A and B” (J Med Chem, 1993).
Values joined by “and” are separate entries in the source; they are usually repeats but may differ in a detail not shown here. Equal values may be shown once.

How the values were obtained:
[1] = target: T1, Amine oxidase [flavin-containing] B (Bos taurus, UniProt P56560); assay: Turnover number against MAO B (umol of substrate/min per umol of enzyme).; conditions: cattle
T1 sequence (P56560 whole entry): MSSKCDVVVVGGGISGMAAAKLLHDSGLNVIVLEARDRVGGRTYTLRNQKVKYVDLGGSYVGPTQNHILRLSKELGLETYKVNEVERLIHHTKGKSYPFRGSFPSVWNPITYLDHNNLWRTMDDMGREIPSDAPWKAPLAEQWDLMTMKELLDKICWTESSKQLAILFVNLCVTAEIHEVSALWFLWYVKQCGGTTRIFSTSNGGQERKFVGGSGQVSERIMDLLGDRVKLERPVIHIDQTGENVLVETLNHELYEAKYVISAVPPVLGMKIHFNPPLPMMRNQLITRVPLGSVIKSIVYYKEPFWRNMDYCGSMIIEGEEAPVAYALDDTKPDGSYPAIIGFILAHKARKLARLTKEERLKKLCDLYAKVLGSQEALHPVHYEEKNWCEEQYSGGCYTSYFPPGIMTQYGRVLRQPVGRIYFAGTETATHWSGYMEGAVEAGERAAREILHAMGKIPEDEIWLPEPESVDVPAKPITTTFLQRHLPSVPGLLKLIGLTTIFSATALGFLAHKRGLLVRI
Outline: (§1)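 Beef liver MAO B, purified. Initial oxidation rates measured polarographically at 30 °C in sodium phosphate buffer, pH 7.2, with 0.2% (w/v) Brij-35. The reaction was started by adding enzyme, dosed so rates were measurable within 60-120 s. Vmax came from double-reciprocal plots. Turnover number was Vmax per flavin content. Flavin content came from the optical density change on anaerobic reduction by benzylamine.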

[2] = target: T2, Amine oxidase [flavin-containing] A (Homo sapiens, UniProt P21397); assay: Turnover number against MAO A (umol of substrate/min per umol of enzyme).
T2 sequence (P21397 whole entry): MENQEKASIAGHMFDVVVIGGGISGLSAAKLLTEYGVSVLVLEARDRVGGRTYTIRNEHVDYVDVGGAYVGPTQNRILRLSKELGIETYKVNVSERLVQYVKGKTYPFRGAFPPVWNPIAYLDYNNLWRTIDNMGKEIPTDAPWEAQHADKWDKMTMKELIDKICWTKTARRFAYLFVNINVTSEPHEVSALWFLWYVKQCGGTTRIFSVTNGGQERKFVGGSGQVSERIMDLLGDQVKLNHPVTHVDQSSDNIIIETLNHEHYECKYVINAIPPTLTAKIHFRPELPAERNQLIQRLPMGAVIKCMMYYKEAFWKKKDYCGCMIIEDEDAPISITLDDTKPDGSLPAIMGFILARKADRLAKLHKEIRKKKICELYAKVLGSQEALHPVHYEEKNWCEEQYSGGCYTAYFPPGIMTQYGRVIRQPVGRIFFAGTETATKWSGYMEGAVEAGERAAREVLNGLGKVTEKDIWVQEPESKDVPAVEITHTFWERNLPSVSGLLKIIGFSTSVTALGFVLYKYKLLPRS
Outline: (§2)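 Human liver MAO A expressed in yeast, purified. Initial oxidation rates measured polarographically (O2 uptake) at 30 °C in sodium phosphate buffer, pH 7.2, with 0.2% (w/v) Brij-35. Enzyme was added last to start the reaction, and its amount was set so rates were read within 60-120 s. Vmax came from double-reciprocal plots. TN was Vmax divided by flavin content. Flavin content was found from the optical density change on anaerobic reduction by kynuramine.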

[3] = target: T1, Amine oxidase [flavin-containing] B; assay: Ratio of turnover number(TN)and Km for MAO B; conditions: cattle; outline: as §1
[4] = target: Amine oxidase [flavin-containing] A (Homo sapiens) (UniProt P21397); assay: Ratio between TN and Km against MAO A
[5] = target: T3, MAO A (amine oxidase [flavin-containing] A) (Homo sapiens, UniProt P21397); assay: Michaelis-Menten constant against MAO A.; outline: as §2
T3 sequence (P21397 whole entry): T2 sequence (P21397 whole entry)

[6] = target: T1, Amine oxidase [flavin-containing] B; assay: Ratio between TN and Km against MAO B; conditions: cattle; outline: as §1

| TN [1] [min⁻¹] | TN [2] [min⁻¹] | Ratio [3] | Ratio [4] | Ratio [6] | SMILES | Km [5] [µM] |
| --- | --- | --- | --- | --- | --- | --- |
| 51.9 | 42 | 1059 | 389 |  | CN1CC=C(CCc2cccs2)CC1 |  |
| 274 | 121 | 326 | 3344 |  | CN1CC=C(Cc2ccc3ccccc3c2)CC1 |  |
| 89 | 443 | 105 | 2592 |  | CN1CC=C(Cc2cccc3ccccc23)CC1 |  |
| 337 | 8.4 | 3270 | 175 |  | CN1CC=C(Cc2cccs2)CC1 |  |
| 50.7 | 29.7 | 890 | 228 |  | CN1CC=C(CCc2ccsc2)CC1 |  |
| 79 | 95.9 | 76 | 2225 |  | CN1CC=C(CCc2ccc3ccccc3c2)CC1 |  |
| 61 | 137 | 1130 | 1120 |  | CN1CC=C(CCc2ccccc2)CC1 |  |
| 80 | 244 | 62 | 3187 |  | CN1CC=C(CCc2cccc3ccccc23)CC1 |  |
| 153 | 13.3 | 785 | 98 |  | CN1CC=C(Cc2ccsc2)CC1 |  |
| 193 | 9.2 | 1250 | 139 |  | CN1CC=C(Cc2ccccc2)CC1 |  |
| 283 | 10 | 963 | 13 |  | NCc1ccccc1 [BENZYLAMINE] |  |
| 165 | 146 |  | 860 | 1964 | NCCC(=O)c1ccccc1N [KYNURAMINE] |  |

| SMILES | TN [1] [min⁻¹] | TN [2] [min⁻¹] | Ratio [3] | Ratio [4] | Ratio [6] | Km [5] [µM] |
| --- | --- | --- | --- | --- | --- | --- |
| CN1CC=C(c2cccs2)CC1 | 12 | 5.21 | 71 | 28 |  |  |
| CN1CC=C(c2ccc3ccccc3c2)CC1 | 73.5 | 10.2 | 101 | 2216 |  |  |
| CN1CC=C(c2ccccc2)CC1 | 204 | 20 | 523 | 143 |  | 140 |
| CN1CC=C(c2cccc3ccccc23)CC1 | 55 | 140 | 500 | 1893 |  |  |
| CN1CC=C(c2ccsc2)CC1 | 4.17 | 8.14 |  | 80 and 160 |  |  |
